# NR2E3 ag-1: NR2E3 (human) agonism. AID 2300. inhibition of corepressor binding, % at 4.78 µM. actives 0.12% (n = 320,000). GST-NR2E3/biotin-RetCOR TR-FRET, 1536-well;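 active means percent inhibition above the cutoff of mean plus 3 SD of all tested compounds, set per screening campaign, cut at about 20% in these data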;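 further: 0% = DMSO wells and 100% = biotin wells as full block of FRET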
#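 Assay system: NR2E3–RetCOR corepressor complex. Quantity: 1.35 nM GST-NR2E3. Buffer or medium: pH 7.5 Tris-based buffer. Reagent: biotinylated RetCOR corepressor at 7 nM final. Schedule: 5 h at 4 °C. Detection: TR-FRET, emission read at 617 and 671 nm. Replicates: one well per compound, singlicate testing.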
# NR1D1 modulator: modulates human Rev-erb alpha binding to DNA; P20393; Rev-erbα–FITC-DNA binding, fluorescence polarization, 90 min; activity, % at 10 µM; actives 0.79% (n = 370,000); AID 1259318;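 active means activity above about 14%, limit read from the data; passing the limit was not always enough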;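 further: 0% = DMSO wells with 35 nM protein and 100% = DMSO wells with 750 nM protein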
# Target sequence (P20393 whole entry, looked up): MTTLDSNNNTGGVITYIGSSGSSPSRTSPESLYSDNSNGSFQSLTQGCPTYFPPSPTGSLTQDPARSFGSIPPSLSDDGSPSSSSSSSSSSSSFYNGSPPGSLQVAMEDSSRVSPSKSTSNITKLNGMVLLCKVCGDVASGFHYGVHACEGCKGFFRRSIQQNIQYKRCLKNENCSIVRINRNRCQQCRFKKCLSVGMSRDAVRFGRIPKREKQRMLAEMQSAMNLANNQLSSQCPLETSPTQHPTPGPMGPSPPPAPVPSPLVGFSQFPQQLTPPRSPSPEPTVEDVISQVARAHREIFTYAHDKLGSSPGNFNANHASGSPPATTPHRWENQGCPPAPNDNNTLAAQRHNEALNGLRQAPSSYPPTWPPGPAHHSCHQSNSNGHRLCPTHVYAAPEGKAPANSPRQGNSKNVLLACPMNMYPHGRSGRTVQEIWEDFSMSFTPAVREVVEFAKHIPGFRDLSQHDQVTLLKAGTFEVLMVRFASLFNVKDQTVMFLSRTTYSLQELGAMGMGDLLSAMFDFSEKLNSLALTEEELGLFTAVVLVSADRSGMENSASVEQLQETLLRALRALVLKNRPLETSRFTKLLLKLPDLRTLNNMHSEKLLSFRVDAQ
# NR2E3 ag-2: activates human NR2E3 receptor; Q9Y5X4; CHO-S Gal4-NCOR/VP16-NR2E3 two-hybrid, luciferase; inhibition of corepressor binding, % at 3.98 µM; actives 0.35% (n = 360,000);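 active means inhibition above the mean of all tested compounds plus 3 SD, cut at about 70% in these data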;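 further: 0% = DMSO with NR2E3 transfected cells and 100% = cells lacking NR2E3 construct; higher means lower luciferase signal from less NR2E3 corepressor binding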
# rCAG binder: r(CAG) repeat RNA binding. TO-PRO-1 dye displacement fluorescence. inhibition, % at 3 µM. actives 1.3% (n = 370,000);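 active means inhibition above the plate cutoff, the mean of all test compounds on that plate plus 3 SD, cut at about 35% in these data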;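 further: 0% = DMSO alone and 100% = 100 µM mitoxantrone as full dye displacement; higher means more dye released from RNA so lower well fluorescence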
# PG9 binder: binds the HIV-1 gp120 antibody PG9 | TR-FRET gp120-PG9 antibody binding | AID 624416 | actives 0.43% (n = 360,000) | inhibition, % at 6.7 µM; in the data active means inhibition above about 8.5%
# rCAG binder conf: r(CAG) RNA repeat binding, confirmation | shares compounds with rCAG binder | inhibition, % at 3 µM | TO-PRO-1 dye displacement fluorescence | actives 70% (n = 4,300);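 active means inhibition above a per-plate cutoff, the mean inhibition of sample wells plus 3 SD, cut at about 35% in these data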;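 further: loss of TO-PRO-1 fluorescence as compound displaces dye from 1x1 AA loop RNA; 0% = DMSO only wells and 100% = 100 µM mitoxantrone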
# dCAG dye counter: DNA CAG dye complex inhibition counter-screen; d(CAG) DNA oligo TO-PRO-1 dye displacement, fluorescence; inhibition, % at 3 µM; actives 94% (n = 4,300); shares compounds with rCAG binder;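 active means inhibition above its plate's cutoff, the mean test-well inhibition plus 3 SD, cut at about 4.8% in these data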;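 further: 0% = DNA dye mix with DMSO and 100% = 100 µM mitoxantrone; hits displace the dye from DNA and so lower well fluorescence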
# DNA CAG DR: counter-screen for rCAG binders: inhibitors of DNA CAG TO-PRO-1 complex | AID 686960 | IC50, µM | DNA CAG/GTC duplex TO-PRO-1 dye displacement fluorescence | shares compounds with rCAG binder | actives 20% (n = 250); in the data active means IC50 below about 10 µM
# * = called active by the depositor; i = inactive; · = no result shown. Rows were chosen to be rich in hits. Some 2.6% of all compounds tested hit in one or more screens of this group.
SMILES,NR2E3 ag-1,NR1D1 modulator,NR2E3 ag-2,rCAG binder,PG9 binder,rCAG binder conf,dCAG dye counter,others
Cc1cccc(N/N=C/c2ccc(O)c(O)c2O)c1,1,3,-46,43*,1,43*,16*,
O=S(=O)(Nc1nc2ccc(S(=O)(=O)N3CCCC3)cc2s1)c1ccc(F)cc1,-2,4,-9,69*,1,52*,20*,
COC(=O)[C@]12C[C@H](CC(=O)NCCC(C)C)C(=O)N(Cc3ccco3)C1=C[C@H](C(C)(C)C)O[C@@H]2C,·,-1,·,1,·,·,·,
CCOc1ncccc1C(=O)Nc1cc(S(=O)(=O)N(CC)CC)ccc1N1CCOCC1,·,0,17,3,-2,·,·,
Cn1c(=O)cc(-c2ccccc2)c2ccccc21,4,3,5,-2,0,·,·,
CCCCC1=CC2=C(c3ccco3)C(=O)C(C)(OC(=O)c3ccc(OC)cc3)C(=O)C2=CN1CCc1ccccn1 (stereo not given),8,-1,15,4,6,·,·,
Cc1ccc(S(=O)(=O)N(CC(=O)Nc2ccccc2C(=O)O)c2ccccc2C)cc1,3,-2,2,58*,-3,50*,15*,
CCOc1ccc(N2CSC3=C(C#N)C(c4ccco4)CC(=O)N3C2)cc1 (stereo not given),10,-6,15,69*,1,48*,17*,
COc1ccc(CNS(=O)(=O)c2cc(Br)ccc2Br)c(OC)c1,·,1,·,4,0,·,·,
CCc1nnc(NS(=O)(=O)c2ccc(NC(=O)c3cccc4ccccc34)cc2)s1,2,-4,-2,64*,-2,44*,16*,
CC(C)Cn1nc(NS(=O)(=O)c2cccc3nonc23)c2cc3ccccc3nc21,2,-4,-29,53*,0,39*,12*,
Cc1ccc(CNC(=O)c2ccccc2NS(=O)(=O)c2ccc(Cl)nc2)cc1,2,5,23,43*,-2,20,4,
COc1ccc(Sc2cccc(Cl)c2)c(C(=O)O)c1,·,-2,·,5,1,·,·,
O=C(c1ccccc1Cl)N1CCSCCS1(=O)=O,·,8,·,-1,-1,·,·,
Cc1cc(C)cc(NC(=O)COC(=O)CCn2c(C)csc2=O)c1,2,1,-2,0,-1,·,·,
CC(Oc1ccccc1Cl)C(=O)Nc1ccc(S(=O)(=O)Nc2nccs2)cc1 (stereo not given),1,2,-20,54*,-1,54*,13*,
COc1ccc2nc(NNC(=O)c3cc(=O)c4ccccc4o3)sc2c1,5,6,-83,36*,-4,55*,19*,
O=C(CN1C(=O)S/C(=C\c2ccccc2)C1=O)Nc1cc([N+](=O)[O-])ccc1O,0,6,6,80*,-2,61*,24*,
CC(O)(c1cccc(F)c1)c1nc(-c2cc3ccccc3o2)cs1 (stereo not given),·,1,34,2,1,·,·,
COC(=O)c1cccc(F)c1C(=O)c1cccc2ccccc12,·,-1,-14,3,-2,·,·,
COC(=O)[C@]12CCCCC=C1N(Cc1ccc(OC)cc1)C(=O)[C@@H]2CC(=O)NCCC(C)C,·,-2,·,-2,·,·,·,
CC1CCc2c(sc(Nc3nc4c(F)cccc4s3)c2C(N)=O)C1 (stereo not given),0,1,-43,42*,-2,26,14*,
C/C(CC(=O)Nc1ccc(Cl)c(Cl)c1)=N\NC(=O)Cc1ccccc1,-1,10,-38,4,0,·,·,
COc1ccc(CCN(C)C(=O)COc2ccc(C(=O)c3ccccc3)cc2)cc1OC,-3,3,10,-9,0,·,·,
NS(=O)(=O)c1ccc(NS(=O)(=O)c2ccc(NC(=O)c3ccc(-c4ccccc4)cc3)cc2)cc1,2,-6,-5,59*,1,72*,39*,
SMILES,NR2E3 ag-1,NR1D1 modulator,NR2E3 ag-2,rCAG binder,PG9 binder,rCAG binder conf,dCAG dye counter,others
COc1ccc(-c2cc3ccc(OCc4nn[nH]n4)cc3oc2=O)cc1OC,1,-2,3,35*,2,19,4.7*,
Cc1ccc2[nH]c(C(=O)N/N=C/c3ccccc3C(=O)O)c(-c3ccccc3)c2c1,5,-2,-12,55*,-1,36*,9.0*,
Cc1noc(C)c1S(=O)(=O)N1CCCc2nc(-c3ccc(Br)cc3)ccc21,·,-3,·,3,1,·,·,
Cc1cccc(NC(=O)CN2C(=O)S/C(=C\c3cccn3-c3cccc(C(=O)O)c3)C2=O)c1,4,3,-14,84*,-4,81*,49*,
Cc1ccc(CNc2nc3ccc(C)cc3n3cnnc23)cc1,3,-13,-9,2,-1,·,·,
CCOc1ccccc1Nc1nnc(SCC(=O)NC(Cc2c[nH]c3ccccc23)C(=O)O)s1 (stereo not given),-3,-2,-20,39*,-1,33,10*,
O=C1C=CC(=O)c2c(O)c(CO)c(CO)c(O)c21,·,-46,-16,83*,-2,86*,68*,
C/C(=N\OCc1nc2ccccc2c(=O)n1/N=C/c1cc(C)cc([N+](=O)[O-])c1O)c1ccccc1,-3,2,-7,56*,-3,64*,25*,
COc1ccc(C2=NN(C(=O)COC(=O)c3ccc(NC(=O)CC#N)cc3)C(c3ccco3)C2)cc1 (stereo not given),0,0,11,35*,0,23,18*,
O=C1Nc2ccc(Br)cc2/C1=C/C(=O)c1ccc2c(c1)OCO2,3,-5,-84,44*,0,26,14*,
O=C(NCC1CCCO1)c1onc(CSc2cccc3ccccc23)c1C(=O)O (stereo not given),5,-3,-34,42*,-3,40*,6.2*,
COC(=O)[C@H]1C[C@@]2(O)CN(S(=O)(=O)c3ccc(C)cc3)C[C@@]2(OC(=O)Nc2cccs2)C[C@H]1C(=O)OC,·,-1,-12,6,-3,·,·,
Cc1ccc(/C=C2\SC(=S)N(NS(=O)(=O)c3ccc(C)cc3)C2=O)cc1,3,3,3,8,3,·,·,
O=C(O)C(=Cc1ccncc1)c1cccc2ccccc12,·,-4,0,2,-1,·,·,
CC(=O)Nc1ccc(S(=O)(=O)Nc2nc3ccccc3nc2Nc2ccccc2)cc1,3,-1,8,47*,-3,40*,9.6*,
